# From paper PMC6658111 (Journal of molecular biology, 2018)
# Changes are numbered by the printed parent chain. Numbers in names are those of the source. Where “and” joins values, the source holds several entries; their conditions need not be identical. Identical values can stand only once. Like-named read-outs stand apart in the source and are kept apart here. Non-standard residues stand in square brackets, D forms with d. No end group written: not given here. pT = C[C@@H](OP(=O)(O)O)[C@H](N)C(=O)O; MBP = not defined here
# B1: MBP-dEAG_(long) (wild-type Drosophila EAG CaMKII-binding fragment, residues 768 to 820, fused to maltose-binding protein) (domain or fragment, UniProt Q02280 768-820, looked up)
# chain: {MBP}-VFPKAPKLQASQATLARQDTIDEGGEVDSSPPSRDSRVVIEGAAVSSATVGPS
# modifications: reading uncertain
# B2: MBP-dEAG_(long) I788A (domain or fragment, Drosophila, UniProt Q02280 768-820, looked up)
# chain: VFPKAPKLQASQATLARQDTADEGGEVDSSPPSRDSRVVIEGAAVSSATVGPS
# B3: MBP-dEAG_(long) E790A (domain or fragment, Drosophila, UniProt Q02280 768-820, looked up)
# chain: B2 chain with A21I, E23A
# B4: MBP-dEAG_(long) D789A (domain or fragment, Drosophila, UniProt Q02280 768-820, looked up)
# chain: B2 chain with A21I, D22A
# B5: MBP-dEAG_(long) L782A (domain or fragment, Drosophila, UniProt Q02280 768-820, looked up)
# chain: B2 chain with L15A, A21I
# B6: MBP-dEAG_(long) R784A (domain or fragment, Drosophila, UniProt Q02280 768-820, looked up)
# chain: B2 chain with R17A, A21I
# B7: MBP-dEAG_(long) E793A (domain or fragment, Drosophila, UniProt Q02280 768-820, looked up)
# chain: B2 chain with A21I, E26A
# B8: MBP-dEAG_(long) Q785A (domain or fragment, Drosophila, UniProt Q02280 768-820, looked up)
# chain: B2 chain with Q18A, A21I
# B9: phosphorylated dEAG_(long) channel fragment (dEAG_(long)^P), MBP removed (domain or fragment, Drosophila, UniProt Q02280 768-820, looked up)
# chain: VFPKAPKLQASQATLARQD[pT]IDEGGEVDSSPPSRDSRVVIEGAAVSSATVGPS
# modifications: also: phosphothreonine at T787
# What was measured:
# [1] = tested on: wild type CaMKII kinase domain (residues 1–283); assay type: binding; details: ITC; for −TΔS: 25 °C, pH 7.5, Mg2+-AMPPNP, mean and standard deviation of the mean
# [2] = tested on: CaMKII^K43M,D136N kinase domain; test: Isothermal titration calorimetry with K43M/D136N CaMKII kinase domain; assay type: binding, Drosophila; details: ITC, 25 °C, pH 7.5, Mg2+-AMPPNP, mean and standard deviation of the mean, n=3
# [3] = tested on: CaMKII^D136N kinase domain (residues 1–283); assay type: binding; details: ITC, 25 °C, pH 7.5, Mg2+-AMPPNP, mean and standard deviation of the mean, n=4
# [4] = tested on: wild type CaMKII kinase domain; parameters: species or system Drosophila; details: LC-HRMS of final ITC mixture, Mg2+-AMPCP
# Outline: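 Sample is the end-point mixture of isothermal titration calorimetry at 25 °C. MBP-dEAG channel fragment was titrated into a cell holding the Drosophila CaMKII kinase domain (residues 1–283, E. coli-expressed, wild type or D136N), with one 2 μl injection then 27 × 10 μl. Partners were first co-dialysed against 25 mM HEPES pH 7.5, 150 mM KCl, 0.5 mM TCEP, then with 1 mM MgCl₂ + 250 μM nucleotide. Final composition was 5 mM MgCl₂ and 1 mM nucleotide.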
# [5] = tested on: wild type dEAG channel; test: Two-electrode voltage clamp in oocytes, wild type dEAG channel; assay type: cell-based, Drosophila; details: Xenopus laevis oocytes, co-expression with inactive kinase (K43M/D136N); n=6–8
# Outline: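 Xenopus oocytes were defolliculated with 75 µg/ml Liberase for 40–60 min in Ca²⁺-free ND96. Stage V–VI cells were injected with premixed channel and kinase cRNA, then kept 1–5 d at 16 °C in storage solution containing gentamycin. Currents were recorded by standard two-microelectrode voltage clamp under continuous perfusion with 96 mM NaCl, 2 mM KCl, 0.3 mM CaCl₂, 1 mM MgCl₂, 5 mM HEPES, pH 7.4.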
# [6] = tested on: T787A dEAG channel; test: Two-electrode voltage clamp in oocytes, T787A dEAG channel; assay type: cell-based, Drosophila; details: Xenopus laevis oocytes, n=7–10
# [7] = target: T1, wild type CaMKII kinase domain (residues 1–283) (Drosophila, UniProt Q00168 1-283); test: ITC
# [8] = target: T1, wild type CaMKII kinase domain …; test: ITC; remark: listed apart in the source
# [9] = target: T2, CaMKII kinase domain D136N mutant (residues 1–283) (Drosophila, UniProt Q00168 1-283, D136N); test: ITC
# [10] = target: T1, wild type CaMKII kinase domain …; test: ITC; remark: listed apart in the source
# [11] = target: T2, CaMKII kinase domain D136N mutant …; test: ITC; remark: listed apart in the source
# [12] = target: CaMKII kinase domain K43M/D136N mutant (Drosophila, UniProt Q00168 1-283, K43M | D136N); test: ITC
# [13] = target: T2, CaMKII kinase domain D136N mutant …; test: crystal structure
# [14] = dEAGlong, individually fitted, n=4 (WT), n=3 (R784A, D789A)
# T2 sequence (Q00168 1-283 D136N): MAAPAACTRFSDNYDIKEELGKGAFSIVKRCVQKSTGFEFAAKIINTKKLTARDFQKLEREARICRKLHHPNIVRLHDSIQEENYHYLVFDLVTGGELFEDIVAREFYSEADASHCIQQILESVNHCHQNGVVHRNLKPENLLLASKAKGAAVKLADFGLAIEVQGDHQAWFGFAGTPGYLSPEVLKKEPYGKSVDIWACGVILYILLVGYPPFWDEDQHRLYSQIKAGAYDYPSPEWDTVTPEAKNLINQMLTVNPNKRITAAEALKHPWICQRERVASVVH
# CaMKII kinase domain K43M/D136N mutant, sequence (Q00168 1-283 K43M/D136N): as the sequence (Q00168 1-283 D136N) above, with K43M counted along it
# T1 sequence (Q00168 1-283): as the sequence (Q00168 1-283 D136N) above, with N136D counted along it
# T787A dEAG channel, sequence (Q02280 whole entry T787A, the tested form may be a part): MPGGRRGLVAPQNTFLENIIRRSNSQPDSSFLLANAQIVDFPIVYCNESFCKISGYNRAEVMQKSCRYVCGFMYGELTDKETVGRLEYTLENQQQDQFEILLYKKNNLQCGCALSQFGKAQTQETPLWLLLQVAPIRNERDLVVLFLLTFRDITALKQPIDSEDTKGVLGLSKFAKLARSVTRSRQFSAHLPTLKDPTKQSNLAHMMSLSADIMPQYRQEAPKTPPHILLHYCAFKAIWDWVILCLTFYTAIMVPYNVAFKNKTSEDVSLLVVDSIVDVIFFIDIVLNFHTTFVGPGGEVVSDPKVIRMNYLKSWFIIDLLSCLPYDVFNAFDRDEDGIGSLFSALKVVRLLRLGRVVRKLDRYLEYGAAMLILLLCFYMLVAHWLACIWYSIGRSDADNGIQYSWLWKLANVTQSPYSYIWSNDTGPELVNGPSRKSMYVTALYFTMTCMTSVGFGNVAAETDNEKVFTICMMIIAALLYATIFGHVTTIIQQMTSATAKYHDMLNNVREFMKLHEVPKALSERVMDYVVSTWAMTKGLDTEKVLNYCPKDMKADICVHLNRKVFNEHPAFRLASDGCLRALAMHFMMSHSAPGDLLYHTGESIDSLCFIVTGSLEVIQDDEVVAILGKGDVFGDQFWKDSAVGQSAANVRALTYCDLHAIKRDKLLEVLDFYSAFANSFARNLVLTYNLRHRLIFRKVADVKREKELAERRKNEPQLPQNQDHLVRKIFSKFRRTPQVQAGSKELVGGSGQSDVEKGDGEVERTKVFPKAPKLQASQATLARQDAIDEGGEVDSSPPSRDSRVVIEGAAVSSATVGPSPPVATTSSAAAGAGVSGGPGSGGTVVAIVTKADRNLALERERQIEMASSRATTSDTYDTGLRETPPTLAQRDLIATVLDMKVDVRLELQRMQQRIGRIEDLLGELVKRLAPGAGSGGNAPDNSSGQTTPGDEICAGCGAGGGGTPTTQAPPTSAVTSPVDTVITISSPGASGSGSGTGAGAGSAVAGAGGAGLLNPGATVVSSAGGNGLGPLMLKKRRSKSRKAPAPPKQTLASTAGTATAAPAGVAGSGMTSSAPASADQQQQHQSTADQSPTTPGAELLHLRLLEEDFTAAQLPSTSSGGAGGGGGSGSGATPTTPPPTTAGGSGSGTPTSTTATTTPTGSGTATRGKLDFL
molecule,measurement,setting,value
EAGlong^D789A: alanine mutant D789A of MBP-dEAGlong ({MBP}-VFPKAPKLQASQATLARQDTIAEGGEVDSSPPSRDSRVVIEGAAVSSATVGPS; reading uncertain),−TΔS,[1]; [14],5.7 ± 2.3 kcal/mol
EAGlong^R784A: alanine mutant R784A of MBP-dEAGlong ({MBP}-VFPKAPKLQASQATLAAQDTIDEGGEVDSSPPSRDSRVVIEGAAVSSATVGPS; reading uncertain),−TΔS,[1]; [14],4.4 ± 4.7 kcal/mol
"EAGshort: dEAG residues 768 to 795 with mutations S778N and T781K, fused to maltose-binding protein ({MBP}-VFPKAPKLQANQAKLARQDTIDEGGEVD; reading uncertain; also: N-terminal His6, state not given here)",−TΔS,"[1]; dEAGshort, wild type kinase, n=3",11.4 ± 0.9 kcal/mol
same,−TΔS,[2],8.7 ± 0.1 kcal/mol
same,−TΔS,[3],5.3 ± 3.8 kcal/mol
same,phosphorylation state of fragment at end of ITC,[4],dephosphorylated during the titration
dEAGlong^P: phosphorylated dEAGlong channel fragment used in crystal structure (VFPKAPKLQASQATLARQD[pT]IDEGGEVDSSPPSRDSRVVIEGAAVSSATVGPS; also: phosphothreonine at T787),affinity relative to typical kinase-substrate (KD ~200 μM),"[1]; fold tighter than expected for a kinase-substrate, typical KD from ref 27",approximately 200 fold
inactive Drosophila kinase: full-length Drosophila CaMKII with two point mutations (K43M/D136N) in the active site,reduction of channel current,[5],more than 10 fold
same,effect of co-expressed kinase on channel activity,[6],loss of measurable currents
B1,Kd,[7],1 µM
same,dH,[7],-7.3 kcal/mol
same,stoichiometry N,[7],0.94
same,Kd,[8],0.674 µM
same,dH,[8],-17.3 kcal/mol
same,stoichiometry N,[8],0.96
B2,Kd,[8],80.3 µM
same,dH,[8],-10.5 kcal/mol
same,stoichiometry N,[8],0.667 and 1.09
B3,Kd,[8],2.43 µM
same,dH,[8],-15.7 kcal/mol
same,stoichiometry N,[8],1.06
B4,Kd,[8],7.3 µM
same,dH,[8],-12.7 kcal/mol
same,stoichiometry N,[8],1.02
B5,Kd,[8],24.6 µM
same,dH,[8],-3.75 kcal/mol
same,stoichiometry N,[8],1.28 and 0.645
B6,Kd,[8],47 µM
same,dH,[8],-10.3 kcal/mol
same,stoichiometry N,[8],0.85
B7,Kd,[8],1.68 µM
same,dH,[8],-16.7 kcal/mol
same,stoichiometry N,[8],0.978
B8,Kd,[8],12.6 µM
same,dH,[8],-18.5 kcal/mol
same,stoichiometry N,[8],0.747 and 0.664
"VFPKAPKLQANQAKLARQDTIDEGGEVD (domain or fragment, UniProt Q02280 768-795, looked up)",Kd,[9],0.216 µM
same,dH,[9],-16.3 kcal/mol
same,stoichiometry N,[9],0.83
same,Kd,[10],0.094 µM
same,dH,[10],-21 kcal/mol
same,stoichiometry N,[10],0.86
same,Kd,[11],0.197 µM
same,dH,[11],-14.5 kcal/mol
same,stoichiometry N,[11],0.81
same,Kd,[12],0.173 µM
same,dH,[12],-18 kcal/mol
same,stoichiometry N,[12],0.79
"{MBP}-VFPKAPKLQANQAKLARQD[pT]IDEGGEVD (domain or fragment, Drosophila, UniProt Q02280 768-795, looked up, reading uncertain) [MBP-dEAG_(short)^P (phosphorylated dEAG_(short), phosphorylated at T787)]",Kd,[9],0.000475 µM
same,dH,[9],-8.9 kcal/mol
same,stoichiometry N,[9],1.07
B9,binding result,[13],binds
